The source made the active and inactive calls.
Legend:
[1] = system: A549; test: Cytotoxicity against human A549 cells after 72 hrs by MTT assay; type: functional, cell-based; conditions: A549, 72 h
How it was run: (§1)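 Tumour lines kept in DMEM with 10% FBS and 1% penicillin/streptomycin at 37°C, 5% CO2. Seeded at 1500-5000 cells/well by doubling time and size, 24 h, then compound in DMSO-containing medium (final DMSO 0.1%) for 72 h. MTT (5 mg/mL) 4 h at 37°C, DMSO solubilisation, absorbance at 570 nm.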

[2] = system: MCF7; test: Cytotoxicity against human MCF7 cells after 72 hrs by MTT assay; type: functional, cell-based; conditions: MCF7, 72 h; how it was run: as §1
[3] = system: SW-620; test: Cytotoxicity against human SW620 cells assessed as inhibition of cell proliferation at 20 uM after 72 hrs by MTT assay relative to control; type: functional; conditions: SW-620, 72 h
How it was run: (§2)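 Single-concentration screen at 20 μM with 72 h exposure in DMEM with 10% FBS, final DMSO 0.1%. Read-out was MTT (5 mg/mL, 4 h, 37°C), DMSO solubilisation and absorbance at 570 nm, expressed as percent inhibition. Lines reaching a threshold percentage went on to IC50 determination.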

[4] = system: A549; test: Cytotoxicity against human A549 cells assessed as inhibition of cell proliferation at 20 uM after 72 hrs by MTT assay relative to control; type: functional; conditions: A549, 72 h; how it was run: as §2
[5] = system: MCF7; test: Cytotoxicity against human MCF7 cells assessed as inhibition of cell proliferation at 20 uM after 72 hrs by MTT assay relative to control; type: functional; conditions: MCF7, 72 h; how it was run: as §2
[6] = system: SW-620; test: Anticlonogenic activity against human SW620 cells assessed as colony formation at 2.5 to 5 uM after 10 days by crystal violet staining based imaging analysis (reference value: 100%); type: functional
How it was run: (§3)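 SW620 cells seeded at 1000 cells/well in DMEM, left overnight at 37°C, 5% CO2, then exposed to compound for ten days with drug-containing medium renewed every three days. Cells were PBS-washed, fixed in 4% paraformaldehyde for 15 min, stained with 0.5% (w/v) crystal violet for 10 min, air-dried, photographed, and colonies quantified by image analysis.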

[7] = system: SW-620; test: Inhibition of colony formation in human SW620 cells at 1.25 to 5 uM after 10 days by crystal violet staining based assay; type: functional, cell-based
How it was run: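 SW620 cells seeded at 1000 cells/well in DMEM and incubated overnight at 37°C, 5% CO2. Compound-containing medium was given for ten days and renewed every three days. Cells were then washed with PBS, fixed 15 min in 4% paraformaldehyde, stained 10 min with 0.5% (w/v) crystal violet, washed, air-dried and photographed. Colony formation was quantified from the images.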

[8] = system: SW-620; test: Anticlonogenic activity against human SW620 cells assessed as colony formation at 0.3125 uM after 10 days by crystal violet staining based imaging analysis (reference value: 100%); type: functional; how it was run: as §3
[9] = system: SW-620; test: Cell cycle arrest in human SW620 cells assessed as accumulation at G2/M phase at 1.25 uM after 24 hrs by propidium iodide staining based flow cytometry (reference value: 19%); type: functional
[10] = system: SW-620; test: Induction of apoptosis in human SW620 cells assessed as early apoptotic cells at 1.25 uM after 24 hrs by Annexin V-FITC/propidium iodide staining based flow cytometry (reference value: 2.35%); type: functional
[11] = system: SW-620; test: Induction of apoptosis in human SW620 cells assessed as late apoptotic cells at 1.25 uM after 24 hrs by Annexin V-FITC/propidium iodide staining based flow cytometry (reference value: 0.43%); type: functional
[12] = system: SW-620; test: Induction of apoptosis in human SW620 cells assessed as live cells at 2.5 uM after 24 hrs by Annexin V-FITC/propidium iodide staining based flow cytometry (reference value: 97.03%); type: functional
[13] = system: SW-620; test: Induction of apoptosis in human SW620 cells assessed as live cells at 5 uM after 24 hrs by Annexin V-FITC/propidium iodide staining based flow cytometry (reference value: 97.03%); type: functional
[14] = system: SW-620; test: Induction of apoptosis in human SW620 cells assessed as late apoptotic cells at 5 uM after 24 hrs by Annexin V-FITC/propidium iodide staining based flow cytometry (reference value: 0.43%); type: functional
[15] = system: SW-620; test: Induction of apoptosis in human SW620 cells assessed as necrotic cells at 5 uM after 24 hrs by Annexin V-FITC/propidium iodide staining based flow cytometry (reference value: 0.15%); type: functional
[16] = system: SW-620; test: Induction of apoptosis in human SW620 cells assessed as live cells at 10 uM after 24 hrs by Annexin V-FITC/propidium iodide staining based flow cytometry (reference value: 97.03%); type: functional
[17] = system: SW-620; test: Induction of apoptosis in human SW620 cells assessed as early apoptotic cells at 1.25 uM after 48 hrs by Annexin V-FITC/propidium iodide staining based flow cytometry (reference value: 2.75%); type: functional
[18] = system: SW-620; test: Induction of apoptosis in human SW620 cells assessed as live cells at 2.5 uM after 48 hrs by Annexin V-FITC/propidium iodide staining based flow cytometry (reference value: 96.26%); type: functional
[19] = system: SW-620; test: Induction of apoptosis in human SW620 cells assessed as early apoptotic cells at 2.5 uM after 48 hrs by Annexin V-FITC/propidium iodide staining based flow cytometry (reference value: 2.75%); type: functional
[20] = system: SW-620; test: Induction of apoptosis in human SW620 cells assessed as live cells at 5 uM after 48 hrs by Annexin V-FITC/propidium iodide staining based flow cytometry (reference value: 96.26%); type: functional
[21] = system: SW-620; test: Induction of apoptosis in human SW620 cells assessed as live cells at 10 uM after 48 hrs by Annexin V-FITC/propidium iodide staining based flow cytometry (reference value: 96.26%); type: functional
[22] = system: SW-620; test: Induction of apoptosis in human SW620 cells assessed as early apoptotic cells at 10 uM after 48 hrs by Annexin V-FITC/propidium iodide staining based flow cytometry (reference value: 2.75%); type: functional
[23] = system: SW-620; test: Induction of apoptosis in human SW620 cells assessed as live cells at 1.25 uM after 72 hrs by Annexin V-FITC/propidium iodide staining based flow cytometry (reference value: 97.34%); type: functional
[24] = system: SW-620; test: Induction of apoptosis in human SW620 cells assessed as late apoptotic cells at 1.25 uM after 72 hrs by Annexin V-FITC/propidium iodide staining based flow cytometry (reference value: 0.29%); type: functional
[25] = system: SW-620; test: Induction of apoptosis in human SW620 cells assessed as necrotic cells at 1.25 uM after 72 hrs by Annexin V-FITC/propidium iodide staining based flow cytometry (reference value: 0.27%); type: functional
[26] = system: SW-620; test: Induction of apoptosis in human SW620 cells assessed as early apoptotic cells at 2.5 uM after 72 hrs by Annexin V-FITC/propidium iodide staining based flow cytometry (reference value: 2.1%); type: functional
[27] = system: SW-620; test: Induction of apoptosis in human SW620 cells assessed as necrotic cells at 2.5 uM after 72 hrs by Annexin V-FITC/propidium iodide staining based flow cytometry (reference value: 0.27%); type: functional
[28] = system: SW-620; test: Induction of apoptosis in human SW620 cells assessed as live cells at 10 uM after 72 hrs by Annexin V-FITC/propidium iodide staining based flow cytometry (reference value: 97.34%); type: functional
[29] = system: SW-620; test: Induction of apoptosis in human SW620 cells assessed as necrotic cells at 10 uM after 72 hrs by Annexin V-FITC/propidium iodide staining based flow cytometry (reference value: 0.27%); type: functional

SMILES | IC50 [1] [µM] | IC50 [2] [µM] | inhibition at 20 µM [3] [%] | inhibition at 20 µM [4] [%] | inhibition at 20 µM [5] [%] | Activity [6] [%] | inhibition [7] | Activity [8] [%] | Activity [9] [%] | Activity [10] [%] | Activity [11] [%] | Activity [12] [%] | Activity [13] [%] | Activity [14] [%] | Activity [15] [%] | Activity [16] [%] | Activity [17] [%] | Activity [18] [%] | Activity [19] [%] | Activity [20] [%] | other results
COc1ccc(/C=C2\CCC/C(=C\c3cccc(O)c3)C2=O)cc1OC | 4.3 | 2.9 | > 50 | > 50 | > 50 | 0 | Active | 97.9 | 24 | 4.33 | 0.31 | 93.7 | 73.65 | 2.26 | 0.35 | 50.73 | 4.11 | 91.27 | 4.43 | 36.63 | Activity [21]: 17%; Activity [22]: 9.84%; Activity [23]: 92.34%; Activity [24]: 1.82%; Activity [25]: 0.63%; Activity [26]: 4.52%; Activity [27]: 0.78%; Activity [28]: 2.19%; Activity [29]: 0.22%
COc1ccc(/C=C2\CCC/C(=C\c3cc(OC)c(OC)c(OC)c3)C2=O)cc1OC | 2.9 | 1.6 | > 50 | > 50 | > 50 | 0 | Active | 93.6 | 20 | 9.26 | 0.31 | 86.22 | 55.03 | 0.35 | 0.36 | 46.2 | 6.01 | 79.03 | 12.28 | 26.23 | Activity [21]: 13.21%; Activity [22]: 0.37%; Activity [23]: 34.33%; Activity [24]: 1.3%; Activity [25]: 0.35%; Activity [26]: 14.37%; Activity [27]: 1.36%; Activity [28]: 2.37%; Activity [29]: 0.24%
